# ROMK mod – ROMK potassium channel modulators, primary screen, cell-based, thallium flux, MLSMR library; Tet-inducible ROMK, thallium flux fluorescence; actives lie on both sides; ATP-sensitive inward rectifier potassium channel 1 (Homo sapiens), P48048; 130,000 compounds, 2% hits; B-score at 10 µM; AID 1918, 2009;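 active means signal ratio slope over the read window, or its plate-corrected B-score, at least 3 SD from the plate mean, either direction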;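 further: B-score of the F/F0 ratio slope over 7 to 12 s after thallium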
# KCC2 mod – KCC2 cotransporter modulators, thallium flux, primary screen, cell-based, HEK293 KCC2, FluoZin-2 fluorescence, MLSMR. Solute carrier family 12 member 5 (Homo sapiens), Q9H2X9. KCC2 cells, thallium flux FluoZin-2 fluorescence. B-score of Tl+ flux slope (higher = more flux/activation; lower = inhibition) at 10 µM. 190,000 compounds, 2.2% hits;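 active means thallium flux slope and its plate-corrected score both differing from the plate sample mean at a set confidence after two filtering rounds, in either direction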;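 further: slope of fluorescence scaled to starting intensity during 10 to 20 s after thallium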
# Arbovirus inh – antivirals against arbovirus infection, primary screen, cell-based, full library, 10K replicate subset; arbovirus infection cell-based antiviral screen; inhibition, % at 10 µM; 200,000 compounds, 0.37% hits; AID 1251, 2008; in the data active means inhibition above about 30%
# Mdm2 ligase inh – MDM2-luciferase reporter signal enhancers, primary screen, MDM2 E3 ligase inhibitor project, cell-based, luminescence, 1536-well. E3 ubiquitin-protein ligase Mdm2 (Homo sapiens), Q00987. cell-based MDM2 ubiquitination luciferase reporter, 2 h; 0 = plate control, 100 = twice control, blank-subtracted. signal enhancement, % at 5 µM. 210,000 compounds, 0.11% hits. AID 1230, 2008;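 active means signal enhancement of 30% or more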;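 further: luminescence tracks abundance of the self-degrading MDM2-luciferase fusion protein; higher signal means inhibition of MDM2 E3 ligase activity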
#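 Test system: mammalian cells stably expressing self-ubiquitinating, self-degrading MDM2 E3–luciferase fusion; Amount: 2000 cells in each well; Medium: DMEM; Schedule: 4 h settle plus 2 h compound, 37 °C; Technique: SteadyLite luciferase luminescence after 15 min room-temperature reagent incubation; Benchmarks: plate control and blank wells.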
# Calpain2 inh – inhibitors of pig calpain II, primary screen, biochemical, fluorogenic peptide substrate, 1536-well | AID 1236, 2008 | inhibition, % at 16 µM | 220,000 compounds, 0.37% hits | purified calpain II, 30 min;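 active means inhibition above about 50%, limit read from the data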
# PKD1 kinase inh – inhibitors of human PKD1 kinase, biochemical, fluorescence polarization; inhibition, % (concentration not given with the values); PKD1 kinase fluorescence polarization assay; 200,000 compounds, 0.056% hits; AID 797, 2007; in the data active means inhibition above about 50%
# Target sequence (Q15139 whole entry, looked up): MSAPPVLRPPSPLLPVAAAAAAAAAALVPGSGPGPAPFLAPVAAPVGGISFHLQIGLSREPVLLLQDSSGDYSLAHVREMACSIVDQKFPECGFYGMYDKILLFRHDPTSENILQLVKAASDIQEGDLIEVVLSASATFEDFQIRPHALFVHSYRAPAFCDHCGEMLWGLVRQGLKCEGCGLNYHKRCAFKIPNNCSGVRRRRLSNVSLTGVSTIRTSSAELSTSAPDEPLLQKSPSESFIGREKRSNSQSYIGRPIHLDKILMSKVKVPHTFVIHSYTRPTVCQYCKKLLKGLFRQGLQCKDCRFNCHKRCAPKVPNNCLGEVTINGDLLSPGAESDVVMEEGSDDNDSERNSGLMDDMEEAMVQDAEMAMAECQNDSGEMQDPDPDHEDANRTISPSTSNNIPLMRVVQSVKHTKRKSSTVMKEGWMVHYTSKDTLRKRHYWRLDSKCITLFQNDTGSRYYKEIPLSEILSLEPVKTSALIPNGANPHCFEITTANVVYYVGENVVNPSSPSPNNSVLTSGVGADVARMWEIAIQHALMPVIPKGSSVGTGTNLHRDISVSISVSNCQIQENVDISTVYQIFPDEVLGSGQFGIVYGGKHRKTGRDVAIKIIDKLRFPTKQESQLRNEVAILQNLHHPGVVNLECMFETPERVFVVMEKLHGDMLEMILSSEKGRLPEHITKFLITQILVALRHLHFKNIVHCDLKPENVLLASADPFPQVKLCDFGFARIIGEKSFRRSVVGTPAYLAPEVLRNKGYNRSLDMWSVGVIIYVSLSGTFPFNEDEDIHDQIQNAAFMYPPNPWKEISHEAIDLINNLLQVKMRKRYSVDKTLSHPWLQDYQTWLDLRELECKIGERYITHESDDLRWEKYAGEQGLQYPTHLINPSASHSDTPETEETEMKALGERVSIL
# ROMK retest – ROMK channel modulator hit retest, confirmation, cell-based, thallium flux, duplicate, resupplied hits | normalized thallium flux (F/F0 slope) at 10 µM | fluorescence ratio; active compounds read low | shares compounds with ROMK mod | 3,000 compounds, 54% hits | AID 1917, 2009;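 active means Flux at 10 µM at least 3 SD below or above vehicle control mean in one or both replicates; inconclusive means no clear call, values can overlap the other calls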
# * hit, by the source's call; i = inactive; ? = inconclusive; · = no result shown. Rows were chosen to be rich in hits. Some 3.7% of all compounds tested hit in one or more screens of this group.
SMILES,ROMK mod,KCC2 mod,Arbovirus inh,Mdm2 ligase inh,Calpain2 inh,PKD1 kinase inh,ROMK retest
CCOc1cc(CNC2CCCC2)cc(Cl)c1OCc1ccc(F)cc1,-3.79*,-0.101,-52.1,·,-26.5,-1.4,0.0611*
Cc1ccc(C(C(=O)NC2CCCC2)N(Cc2cccs2)C(=O)c2csnn2)o1 (stereo unspecified),·,0.0276,1.9,-4.1,-9.4,-0.9,·
CCN(C#N)c1nc(NC(C)C)nc(NC(C)(C)C)n1,-7.84*,-0.166,-6.2,-2.9,-23.1,-5.6,0.077
O=S(=O)(NCC1CCCO1)c1ccc(Cl)nc1 (stereo unspecified),·,-0.467,·,-13.0,12.9,·,·
CCOC(=O)COc1cccc2c(=O)n(CC(=O)NCc3ccccc3)ccc12,4.73*,0.57,·,9.1,-3.9,·,0.0882
CCOc1ccc(S(=O)(=O)Nc2nc3ccccc3nc2-n2ccc(=NC(=O)c3cccs3)cc2)cc1,-2.56*,1.85,-0.2,-8.4,-187.4,2.3,0.0589*
COc1cc(/C=C2\SC(=S)N(CC(=O)Nc3ccc(O)cc3)C2=O)cc(OC)c1OC,-0.0375,-1.26,7.1,-2.1,-33.1,10.4,·
COC(=O)c1sc(-c2ccc(C(C)(C)C)cc2)cc1NC(=O)COCC(=O)O,-11.2*,-0.702,·,-7.1,-57.1,·,0.0846
CC(C(=O)N1CCN(C)CC1)N1C(=O)c2ccccc2C1=O (stereo unspecified),·,0.0238,-0.7,5.1,-17.0,-8.1,·
COc1ccc(-c2oc3ccccc3c(=O)c2OC(=O)c2ccc(C)cc2)cc1,·,0.968,-8.5,-16.9,-19.2,-9.9,·
O=C(CCl)Nc1cccc(Oc2ccccc2)c1,-4.76*,-0.68,-38.6,-12.5,15.0,-4.6,?
N#C/C(=C\c1ccccn1)c1nc2ccccc2s1,-5.71*,0.328,-6.0,-43.5,-8.3,5.5,0.0321*
CC1(C(=O)O)CCC(C(=O)Nc2ccc(S(N)(=O)=O)cc2)C1(C)C (stereo unspecified),1.6,0.0046,6.4,-7.1,1.4,-19.4,·
CCOC(=O)CN(C(=O)CNC(=O)c1cccs1)C(C(=O)NC1CCCCC1)c1cccs1 (stereo unspecified),·,0.857,-1.5,·,27.2,3.0,0.0754
Cc1ccc(-n2ncc3c(NCc4cccnc4)ncnc32)c(C)c1,-0.207,0.285,7.4,-1.2,-12.4,-8.1,0.0665*
CCCC(=O)Nc1ccc(C(=O)NNC(=S)NC(=O)c2ccc(Br)o2)cc1,-0.758,-1.37,-10.0,-3.7,-55.4,1.6,·
Cn1c(CCNC(=O)c2ccc(Cl)c(Cl)c2)nnc1SCc1ccc(Cl)c(Cl)c1,·,·,4.5,-2.4,34.2,-10.9,0.0793
COc1cc(C)ccc1S(=O)(=O)N1CCN(C23CC4CC(CC(C4)C2)C3)CC1,-2.94*,·,0.5,2.4,-9.4,-6.7,0.0616*
CC(=O)c1ccc(NC(=O)CSc2nccn2CCc2ccccc2)cc1,-1.62,·,-0.8,-14.5,24.9,-3.8,·
CN(C)c1ccc(C(=O)Nc2nc3c(s2)CCCC3)cc1,·,-0.764,8.4,-57.9,0.6,1.2,·
COc1cccc(NC(=S)N(CCCN2CCC(C)CC2)Cc2cccs2)c1,-3.45*,-0.369,3.9,4.7,9.7,-5.3,0.0607*
CCOc1cccc(/C=C2\NC(=S)N(c3ccccc3)C2=O)c1O,·,-2.37,·,-21.8,10.7,·,0.0582*
O=C(CN1CCN(Cc2ccccc2)CC1)N1CCCCCC1,0.173,-1.61,0.4,-11.2,16.2,-5.3,·
COc1ccc(C(=O)CCC(=O)O)c(C)c1,4.28*,·,5.6,-17.5,-26.0,0.0,0.0826
Cc1cc(C)nc(SCc2nnc(SCC(=O)Nc3nc(-c4ccccc4)cs3)n2C)n1,-1.95,-1.77,-8.4,8.1,3.1,-3.4,·
SMILES,ROMK mod,KCC2 mod,Arbovirus inh,Mdm2 ligase inh,Calpain2 inh,PKD1 kinase inh,ROMK retest
Cc1cccc(Cn2c(Sc3nc(C)cs3)nc3c2c(=O)[nH]c(=O)n3C)c1,·,0.758,-2.0,-9.6,-2.8,0.8,·
CCOc1ccc(C(=O)Nc2cccc(C(=O)O)c2)cc1Cl,0.00115,-0.658,7.9,-75.1,-7.6,2.1,·
CCCC(c1nnnn1C(C)(C)C)N1CCN(c2ccccc2)CC1 (stereo unspecified),-13*,0.000764,-5.1,13.3,-22.3,-2.4,0.0827
CC(On1nnc2ccccc21)C(=O)N1CCN(Cc2ccccc2)CC1 (stereo unspecified),0.333,-0.7,3.9,-0.4,-6.7,-11.1,·
COC(=O)[C@@]1(Cc2ccc(F)cc2)[C@H]2c3cc(C(=O)N(C)C)n(Cc4ccc(OC)c(OC)c4)c3C[C@H]2CN1C(=O)c1ccccc1,-3.53*,-0.586,-6.5,·,-81.4,-14.8,0.057*
Nc1nnc(SCC(=O)c2ccc3c(c2)NC(=O)CO3)s1,-0.501,0.237,-2.8,-0.6,-4.0,0.7,·
C=CCn1c(CCC(=O)Nc2ccc(C)c(Cl)c2)nnc1SCC(=O)Nc1ccccc1C,·,·,-17.9,-12.3,-47.3,3.6,·
O=C(COc1ccc(F)cc1)N(c1ccccn1)C1CCCCC1,0.498,-0.351,-3.4,7.3,10.8,-11.4,·
Cc1ccc(NC(=S)NNC(=O)c2ccccc2O)c(C)c1,2.88*,2.55,-11.8,-7.4,-32.5,-8.4,0.0635*
COc1cc(NC(=O)CCCc2c[nH]c3ccccc23)cc(OC)c1,·,0.0167,-4.8,-6.3,5.3,-3.0,·
COc1cc(/C=C/[N+](=O)[O-])ccc1OCc1cccc(C(=O)O)c1,-6.02*,-2.83,-6.0,-70.1,2.2,-6.1,0.0369*
CCC(=O)N(C)CCc1cc2c(c(OC)c1/C=N/NC(=O)c1ccncc1)OCO2,-2.01*,-0.753,·,5.4,15.1,·,0.0718
Cc1cc(C)c2nc(/N=C(\N)NC(=O)Nc3ccccc3)nc(C)c2c1,1.49,0.541,-16.7,-6.0,-77.5,-6.0,·
COC(=O)/C(=N/Nc1ccccc1C)Sc1nnc(C(O)c2ccccc2)n1-c1ccccc1 (stereo unspecified),1.69,0.375,1.2,-4.1,6.6,0.6,·
NC(=O)CSc1cn(Cc2ccccc2)c2ccccc12,-0.491,0.647,-3.2,-4.4,-8.1,-3.4,·
CCN(CC)c1ccc(NC(=O)CSc2nc3ccccc3c(=O)n2-c2cc(S(=O)(=O)N(C)C)ccc2C)cc1,-0.618,-0.516,-2.7,-17.1,-54.7,-5.6,·
Cc1c(NC(=O)/C(C#N)=C/C2CC=CCC2)c(=O)n(-c2ccccc2)n1C (stereo unspecified),-4.97*,-0.118,1.8,1.8,28.2,-1.1,0.0431*
